Screening data from PubChem.
T cruzi repl: inhibitors of intracellular T. cruzi growth, primary screen, luminescence, NIH3T3 host cells; 1.4% of 300,000 active; AID 1885, 2009; T. cruzi beta-gal in NIH3T3, 90 h; inhibition, % (test concentration not listed);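 active = mean inhibition across valid replicates above about 55%, limit read from the data; inconclusive = mean below that limit but half or more replicates reach it; inactive = mean below it, under half of replicates reach it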;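 also: signal also drops with host cell toxicity which is not excluded here; 0% = plate median of DMSO wells and 100% = zero luminescence signal; higher percent means less beta-gal luminescence so fewer parasites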
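Test system: β-gal T. cruzi (Tulahuen C4) inside NIH/3T3 cells / Quantity: 5,000 cells/well / Measured by: luminescence from GalScreen with 0.05% NP40, read after 60 min / Medium: DMEM plus 2% FBS / Measure: parasite load inhibition, % / Reagent: Tulahuen C4 trypomastigotes, 5000/well / Schedule: co-culture of at least 90 h after 3 h attachment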
Calb FLC: C. albicans growth inhibition with fluconazole, primary screen, CaCi-2 strain, Alamar Blue fluorescence | AID 1979, 2009 | growth inhibition, % (no concentration beside the values) | C. albicans CaCi-2 + fluconazole, 48 h | 0.57% of 300,000 active;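 active = growth inhibition above about 58% in most replicates, limit read from the data, passing the limit was not always enough; inconclusive = exactly half the replicates above a set limit; inactive = most replicates below a set limit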;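 also: all wells also contain fluconazole at 8 µg/ml as a sub-toxic cotreatment; 0% = median of DMSO wells and 100% = median of geldanamycin control wells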
CSC inhib: cancer stem cell viability inhibitors, primary screen, luminescence; cancer stem cell-like cells viability; inhibition, % at 7.5 µM; 1.1% of 300,000 active; in the data active = inhibition above about 75%; inconclusive = no clear call, values can overlap the other calls; tested in HMLE shEcad cells
Mdm2 MdmX PPI: inhibitors of human Mdm2-MdmX association, primary screen, cell-based, luminescence, split luciferase, SaOS-2, uHTS | inhibition, % at 8 µM | SaOS-2 split-luciferase Mdm2/MdmX complementation | 3% of 330,000 active;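 active = inhibition of at least 50% at 8 µM in the primary screen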
Beta apoptosis: inhibitors of cytokine-induced beta cell apoptosis, primary screen, luminescence | protection from apoptosis, % (concentration not given with the values) | INS-1E cytokine-induced death, ATP luminescence, 48 h; percent of positive-control rescue, neutral wells zero | 0.8% of 300,000 active;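 active = Every replicate reaches about 75%, or at least half do and their mean reaches it too, limit read from the data; inconclusive = At least half of replicates reach the limit but their mean does not; inactive = Under half of replicates reach the limit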;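 also: 0% = cytokine-treated negative control wells and 100% = positive control rescue; higher means more ATP so stronger rescue from cytokine killing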
SKKanGAS inh: S. pyogenes SKKanGAS growth inhibitors in kanamycin, primary screen, streptokinase expression inhibitor project, SKKanGAS strain, BacTiter-Glo luminescence; 6 h; inhibition, % at 7.5 µM; 1.3% of 300,000 active;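 active = mean replicate score, as percent of positive control median, at least 50; inconclusive = mean below 50 but one replicate at or above 50; inactive = mean and every replicate below 50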;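 also: strain carries kanamycin resistance gene driven by streptokinase promoter and grows in 40 µg/ml kanamycin; loss of luminescence reflects streptokinase promoter inhibition or plain growth inhibition; 0% = median of DMSO wells and 100% = positive control at its reference dose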
An asterisk follows results filed as active; ? = inconclusive; nt = no result shown. The list is not random: actives were taken first. Their share in the collection is about 5.7%.

SMILES	T cruzi repl	Calb FLC	CSC inhib	Mdm2 MdmX PPI	Beta apoptosis	SKKanGAS inh
Cc1cc(NC(=S)N(Cc2ccc(Cl)cc2)Cc2ccc(C(=O)O)cc2)ccc1Cl	7	17	5	1	-2	64*
COc1ccccc1Nc1nc(-c2cccc([N+](=O)[O-])c2)cs1	38	46	74	-11	25	-20
CC(C(=O)N1CCCCC1)N(C)CC(=O)Nc1cccc(F)c1 (configuration not stated)	nt	nt	nt	24	-5	nt
Cc1ccccc1C(=O)Oc1ccc(Sc2ccc(O)cc2)cc1	3	1	25	24	7	96*
CN(C)CCCN(C(=O)c1nc2ccccc2s1)c1nc2ccc(F)cc2s1	67*	-5	1	9	-6	-3
NC(=O)N1CCC2(CC1)NC(=O)N(c1ccccc1)N2	2	109*	-3	11	2	7
S=c1[nH]nc(C2CCCCC2)n1/N=C/c1cccc(Cl)c1Cl	7	-6	55	12	2	59*
Clc1ccc(-c2nc(N3CCCCC3)nc3ccccc23)cc1	19	nt	1	25	7	90*
CC1=C(/C=C/C(C)=N\NC(=O)c2ccncc2)C(C)(C)CCC1	12	2	-9	18	-2	57*
NS(=O)(=O)c1ccc(NNC(=O)c2sccc2Cl)cc1	4	-10	6	14	2	-6
CCN(CC(=O)Nc1ccccc1OC)C(=O)CC1CCCC1	nt	nt	-15	-8	-12	nt
CCCCN1CC[C@H]2C=CC[C@@H](C(=O)Nc3ccc(Cl)c(C(F)(F)F)c3)[C@H]2C1=O	37	109*	-7	5	4	-4
CC1CCCC(C)N1S(=O)(=O)c1ccc(S(=O)(=O)NCCc2ccncc2)cc1 (configuration not stated)	57*	-13	-18	4	nt	-2
O=C(NCCNC(=O)c1ccc(Cl)cc1Cl)c1ccco1	-5	6	nt	5	-10	8
O=C(NC12CC3CC(CC(C3)C1)C2)c1ccc([N+](=O)[O-])o1	38	4	80*	39	-29	93*
Cn1c(CNC(=O)CCNC(=O)c2cccc(F)c2)cc(=O)n(C)c1=O	-21	-1	-7	11	-2	-2
CN1C(C(=O)NCc2ccccc2)CC2Cn3c(nc4cc5ccccc5cc43)C21 (configuration not stated)	0	15	5	8	-11	15
O=C(CONS(=O)(=O)c1ccc(Cl)cc1)NCCNc1ncc(C(F)(F)F)cc1Cl	-2	17	38	-10	4	5
O=C(COc1ccc(-c2ccccc2)cc1)N/N=C/c1cc(O)ccc1Br	-25	3	89*	11	0	98*
Cc1ccc(NC(=O)c2noc(C(C)C)c2[N+](=O)[O-])cc1	11	92*	0	3	0	9
COCCNC(=O)C(c1ccc(C)o1)N(CCOC)C(=O)Cn1nnc2ccccc21 (configuration not stated)	-1	82*	5	9	-5	-3
CCOc1ccc(C(C)=O)cc1CN1c2ccc(S(N)(=O)=O)cc2CC1C (configuration not stated)	-1	-1	6	-2	0	4
O=C(c1ccccc1F)N1CCN(c2cccc(C(F)(F)F)c2)CC1	29	-9	-5	16	0	-3
CCCCn1c(N)c(N(CCOC)C(=O)c2ccc(N3CCCC3=O)cc2)c(=O)[nH]c1=O	nt	nt	-16	-8	-2	nt
C=CCNCCCOc1ccc(Cl)cc1C(C)(C)C	17	-70	104*	27	-4	5
SMILES	T cruzi repl	Calb FLC	CSC inhib	Mdm2 MdmX PPI	Beta apoptosis	SKKanGAS inh
CCN(CC)c1ccc2cc(S(=O)(=O)c3ccc(C)cc3)c(=O)oc2c1	20	101*	99*	19	9	-7
CCOC(=O)C1=C(c2ccccc2)Nc2ncnn2C1c1ccc(OC)c(OC)c1OC (configuration not stated)	56*	-10	-1	-17	-13	0
COC(=O)c1ccc(/C=N/Nc2nc(N3CCCCC3)nc(N3CCCCC3)n2)cc1	-19	4	2	-4	2	5
CCOC(=O)c1c(C)oc2c1c(C(c1ccccc1)N1CCOCC1)c(O)c1ccccc12 (configuration not stated)	13	59	57	-20	-1	67*
CCOC(=O)N1CCN(c2cc(N3CCN(CC)CC3)c(F)cc2[N+](=O)[O-])CC1C (configuration not stated)	60*	-4	58	36	5	-2
CCCCCc1nc2c(C#N)c(-c3ccc(Cl)cc3)ccn2n1	50	-3	20	-31	nt	10
COc1ccc(NC(=O)N2CCCc3cc(C)ccc32)c(OC)c1	13	1	0	13	-2	-4
O=S1(=O)CC2N=C(N(Cc3c(F)cccc3Cl)c3ccccc3F)SC2C1 (configuration not stated)	-3	16	-5	nt	-6	-1
O=C(NCCCN1CCCC1)C1CCN(C(=O)c2cc3sccc3n2Cc2ccc(F)cc2)CC1	55*	-2	-13	-18	-4	0
Cc1ccc(C2C3CSCC=C3C(C#N)=C(N)C2(C#N)C#N)cc1 (configuration not stated)	-1	90*	6	0	-5	3
N#CCSc1nc(-c2ccccc2)c2cc(Cl)ccc2n1	15	8	6	20	6	-6
CSc1nc2nccc(-c3ccc(-c4ccccc4)cc3)n2n1	16	2	-5	25	3	72*
CCn1nnc(NC(=O)c2ccc([N+](=O)[O-])o2)n1	61*	1	1	-5	-35	0
Cc1cc(C(=O)NNC(=O)Nc2ccc(Cl)cc2)no1	-7	4	1	1	3	-1
O=[N+]([O-])c1cccnc1N1CCN(Cc2ccc3c(c2)OCO3)CC1	-1	-71	-5	-7	0	-3
Cc1cc(C)cc(NC(=O)OCCN2CCN(Cc3ccccc3)CCC2=O)c1	5	4	-17	-3	0	3
O=C(O)c1cccc(-c2ccc(/C=C3/SC(=Nc4ccccc4)N(Cc4cccnc4)C3=O)o2)c1	-18	2	10	-21	-11	53*
N#Cc1ccc(OCC(=O)N/N=C(\CCC(=O)O)c2cccs2)cc1	-13	-10	-10	16	-1	-1
CN1C=C/C(=C\c2cc[n+](C)c3ccccc23)c2ccccc21	56*	?	nt	nt	nt	9
O=C(Oc1c(Cl)cc(Cl)c2cccnc12)N1CCCCC1	-12	20	-9	0	1	-5
CN1CCCN=C1/C=C/c1cccs1	-12	-16	-14	15	-1	2
